According to publication PMC7038784 (Clinical cancer research : an official journal of the …, 2019):
Blank lines part the entries; values can stand above or below the compound they belong to.

Assays:
[1] = Plasma pharmacokinetics in DTC expansion cohort; format: in vivo, human; details: steady-state trough
How it was run: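 Oral once-daily dosing in patients, 28-day cycles. The VEGFR inhibitor was profiled over 0–24 h after the first dose (C1D1). Troughs for both drugs were taken on C1D15 and at the second biopsy (C2D1 ± 48 h). Plasma was acetonitrile-extracted and run by positive-ESI LC-MS/MS: MEK inhibitor range 1–200 ng/mL; VEGFR inhibitor range 0.010–1 μg/mL, with 1:100 dilution up to 100 μg/mL. Noncompartmental analysis: Cmax observed, AUC by linear trapezoidal rule, Css,min averaged from both troughs.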

[2] = tested on: progressive radioiodine refractory DTC; details: cited from earlier work
[3] = tested on: thyroid cancer cell lines and xenograft models; details: preclinical studies in DTC; cited from earlier work
DTC = details: study of 20 patients; cited from earlier work

Css,min ([1]; trametinib 2 mg with pazopanib 800 mg daily): 18.7 ± 6.6 ng/mL
SMILES: CC(=O)Nc1cccc(-n2c(=O)n(C3CC3)c(=O)c3c(Nc4ccc(I)cc4F)n(C)c(=O)c(C)c32)c1 [trametinib]

Css,min ([1]; pazopanib 800 mg with trametinib 2 mg daily): 33800 ± 17300 ng/mL
SMILES: Cc1ccc(Nc2nccc(N(C)c3ccc4c(C)n(C)nc4c3)n2)cc1S(N)(=O)=O [pazopanib]
PR rate, papillary thyroid cancer ([2]; 5/11 patients as printed): 33%
PR rate, follicular thyroid cancer ([2]; 8/11): 73%
RECIST partial response (PR) rate ([2]; single-agent pazopanib, DTC overall): 49%
median PFS ([2]; single-agent pazopanib): 360 days
effect on p-ERK [3]: paradoxical upregulation of p-ERK

SMILES: Cn1cnc2c(F)c(Nc3ccc(Br)cc3Cl)c(C(=O)NOCCO)cc21 [Selumetinib]
PRs, patients (DTC): five
stable disease, patients (DTC): three
